Test results as given in ChEMBL document CHEMBL6071149, “Synthesis and photo-induced anticancer activity of new 2-phenylethenyl-1H-benzo[e]indole dyes” (Eur J Med Chem, 2024).
Activity calls are given as the source filed them.

Legend:
G-361 [1] = experiment: Induction of oxidative stress in human G361 cells assessed as increase in HO-1 level upto 4 uM under dark condition by immunoblot analysis; type: functional, cell-based
G-361 [2] = experiment: Induction of apoptosis in human G361 cells assessed as increase in cleaved pro-caspase-9 level upto 4 uM pretreated for 4 hrs followed by light irradiation of 10 J/cm2 at 414 nm measured after 20 hrs by Western blot analysis; type: functional, cell-based; conditions: time 24.0 hrs
Procedure, shortened: (§1)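 Compound exposure 4 h, then 414 nm irradiation, then 20 h further incubation. Lysates made in RIPA buffer, separated by SDS-PAGE and blotted to nitrocellulose. Primary antibodies in TBS with 4 % BSA and 0.1 % Tween 20, incubated overnight. Peroxidase secondary antibody with chemiluminescent detection. GAPDH served as loading control.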

ARN-8 cell [3] = experiment: Induction of apoptosis in human ARN-8 cells-derived from human A375 cells assessed as increase in cleaved BAX level upto 4 uM pretreated for 4 hrs followed by light irradiation of 10 J/cm2 at 414 nm measured after 20 hrs by Western blot analysis; type: functional, cell-based; conditions: time 24.0 hrs; procedure, shortened: as §1
ARN-8 cell [4] = experiment: Downregulation of p53 level in human ARN-8 cells-derived from human A375 cells at higher concentration pretreated for 4 hrs followed by light irradiation of 10 J/cm2 at 414 nm measured after 20 hrs by fluorescence based assay; type: functional; conditions: time 24.0 hrs

Measured: Activity

COc1ccc(/C=C/C2=Nc3ccc4ccccc4c3C2(C)C)cc1[N+](=O)[O-]
active: G-361 [1] | G-361 [2] | ARN-8 cell [3] | ARN-8 cell [4]
